Assay results from PMC2800230 (Nucleic Acids Research, 2009).
“Also recorded” adds a separate entry of the source. Blank lines part the entries; values can stand above or below the molecule they belong to. The star is where a group is joined. Biotin = O=C1N[C@H]2[C@H](CS[C@H]2CCCCC(=O)*)N1; Ahx = NCCCCCC(=O)O

Assays:
RAD51 = conditions: in contrast to BRC4; ref [20],[21],[39]; cited from earlier work
RAD51-dsDNA filament = assay: EMSA of RAD51 nucleoprotein filament formation on dsDNA; assay type: biochemical, human; conditions: RAD51 2 µM, result in words
In short: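 Untagged RAD51 (2 µM) was pre-incubated with BRC peptides at stated µM concentrations for 10 min on ice. Complexes were resolved on 0.5% agarose in TAE (50 mA, 4 h, 4°C) and phosphorimaged.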

mCherry-RAD51^WT = assay: Bio-BRC4 pull-down from DT40 whole-cell extract: mCherry-RAD51^WT; assay type: binding, human; conditions: lysates of untreated DT40 cells; streptavidin magnetic beads; western blot
In short: (§1)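 Lysates from untreated Rad51−/− DT40 cells (no doxycycline) expressing mCherry-tagged wild-type or mutant human RAD51 alongside wild-type HsRAD51Tet off were incubated with BRC4 peptide. The peptide carried an N-terminal biotin on a 6-aminohexanoic acid spacer and a C-terminal amide, was HPLC-purified to 95%, and was bound to streptavidin-coated magnetic beads. Captured RAD51 species were detected by SDS–PAGE and immunoblotting.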

[1] = system: mCherry-RAD51 RAD51^LL-EE; assay: Bio-BRC4 pull-down from DT40 whole-cell extract: mCherry-RAD51^LL-EE; assay type: binding, human; conditions: lysates of untreated DT40 cells also expressing HsRAD51^Tet off; western blot
In short: as §1

[2] = system: mCherry-RAD51 RAD51^LLRR-EEAA; assay: Bio-BRC4 pull-down from DT40 whole-cell extract: mCherry-RAD51^LLRR-EEAA; assay type: binding, human; conditions: lysates of untreated DT40 cells also expressing HsRAD51^Tet off; western blot
In short: as §1

BRC4–RAD51 interaction = assay type: binding, human; conditions: competitive ELISA; comparison in words
In short: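 Solid-phase BRC4 peptide was bound by recombinant full-length human RAD51 in solution. The RAD51 was thrombin-cleaved overnight at 22°C from GST-RAD51 expressed in E. coli BL21, then dialysed into PBS. Wild-type or mutant biotinylated BRC peptides were added as soluble competitors. Absorbance is given as mean percentage (SEM) of triplicates, normalised to the positive control without soluble inhibitor.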

[3] = target: T1, Recombinant full-length RAD51, cleaved from GST-RAD51 (human, UniProt Q06609 1-339); assay: ELISA
T1 sequence (looked up): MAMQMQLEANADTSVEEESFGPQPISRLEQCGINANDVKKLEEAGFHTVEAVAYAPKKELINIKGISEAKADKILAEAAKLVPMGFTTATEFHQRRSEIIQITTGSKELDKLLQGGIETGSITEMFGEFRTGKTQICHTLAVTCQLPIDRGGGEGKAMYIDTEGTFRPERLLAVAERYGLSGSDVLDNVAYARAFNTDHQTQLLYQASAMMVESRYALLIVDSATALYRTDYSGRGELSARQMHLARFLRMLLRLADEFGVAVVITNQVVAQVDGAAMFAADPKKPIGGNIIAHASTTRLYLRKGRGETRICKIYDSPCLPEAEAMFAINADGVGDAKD

[4] = target: T2, Untagged recombinant RAD51 (human, UniProt Q06609 1-339); assay: native gel or EMSA
T2 sequence (looked up): T1 sequence (looked up)

RAD51 (WT) = target: T3, RAD51 (WT) (Homo sapiens, UniProt Q06609 1-339); assay: streptavidin-bead pull-down
T3 chain: T1 sequence (looked up)

RAD51 R250A = RAD51 R250A (Homo sapiens, UniProt Q06609 1-339, R250A); assay: streptavidin-bead pull-down

Molecule: IENSALAFYTSCSRKTSVSQTSLLEAKKWLREGIF [BRC5]
affinity for RAD51 among the human BRC repeats (RAD51): lowest affinity

Molecule: KEPTLLGFHTASGKKVKIAKESLDKVKNLFDEKEQ [BRC4]
inhibition of complex (filament) formation at higher concentrations (RAD51-dsDNA filament): filament formation is prevented | pull-down of mCherry-RAD51^WT by Bio-BRC4 (mCherry-RAD51^WT): can also be pulled-down by Bio-BRC4 | pull-down of mCherry-RAD51^LL-EE by Bio-BRC4 [1]: defective in binding to Bio-BRC4 | pull-down of mCherry-RAD51^LLRR-EEAA by Bio-BRC4 [2]: defective in binding to Bio-BRC4

Molecule: KEPTLLGFHTASGKKVKVSQTSLLEAKKWLREGIF [BRC^45]
potency at competing the BRC4–RAD51 interaction relative to another peptide (BRC4–RAD51 interaction): more potent than BRC4 | inhibition of complex (filament) formation at higher concentrations (RAD51-dsDNA filament): inhibits complex formation when present in higher amounts | permissive (super-shift) and inhibitory behaviours in the EMSA (RAD51-dsDNA filament): exhibits both behaviours; also recorded: Concentration dependent super-shift and subsequent inhibition of filament formation

binding result [3]: binds
B1: BRC4 peptide (human BRCA2 BRC repeat 4, 35-mer) (peptide)
peptide: KEPTLLGFHTASGKKVKIAKESLDKVKNLFDEKEQ
modifications: N-terminal biotin attached through a 6-aminohexanoic acid spacer; C-terminal amide

binding result [3]: binds | binding result [4]: binds
B2: BRC^45 chimaeric peptide (N-terminal 17 residues of BRC4 and C-terminal 18 residues of BRC5) (peptide)
peptide: {Biotin-Ahx}-KEPTLLGFHTASGKKVKVSQTSLLEAKKWLREGIF-NH2
SMILES: CC[C@H](C)[C@H](NC(=O)CNC(=O)[C@H](CCC(=O)O)NC(=O)[C@H](CCCNC(=N)N)NC(=O)[C@H](CC(C)C)NC(=O)[C@H](Cc1c[nH]c2ccccc12)NC(=O)[C@H](CCCCN)NC(=O)[C@H](CCCCN)NC(=O)[C@H](C)NC(=O)[C@H](CCC(=O)O)NC(=O)[C@H](CC(C)C)NC(=O)[C@H](CC(C)C)NC(=O)[C@H](CO)NC(=O)[C@@H](NC(=O)[C@H](CCC(N)=O)NC(=O)[C@H](CO)NC(=O)[C@@H](NC(=O)[C@H](CCCCN)NC(=O)[C@@H](NC(=O)[C@H](CCCCN)NC(=O)[C@H](CCCCN)NC(=O)CNC(=O)[C@H](CO)NC(=O)[C@H](C)NC(=O)[C@@H](NC(=O)[C@H](Cc1c[nH]cn1)NC(=O)[C@H](Cc1ccccc1)NC(=O)CNC(=O)[C@H](CC(C)C)NC(=O)[C@H](CC(C)C)NC(=O)[C@@H](NC(=O)[C@@H]1CCCN1C(=O)[C@H](CCC(=O)O)NC(=O)[C@H](CCCCN)NC(=O)CCCCCNC(=O)CCCC[C@@H]1SC[C@@H]2NC(=O)N[C@@H]21)[C@@H](C)O)[C@@H](C)O)C(C)C)C(C)C)[C@@H](C)O)C(=O)N[C@@H](Cc1ccccc1)C(N)=O

B3: 60-mer ssDNA (ssDNA)
DNA: TACTGCCATTCTGTATCGCTTATCGAGTAGTTACCTGCCTAGCATTGCCACTCATAGCCT
binding result (RAD51 (WT)): binds | binding result (RAD51 R250A): binds

B4: 60-mer dsDNA (dsDNA)
DNA 1: B3 DNA
DNA 2: AGGCTATGAGTGGCAATGCTAGGCAGGTAACTACTCGATAAGCGATACAGAATGGCAGTA
binding result (RAD51 (WT)): binds | binding result (RAD51 R250A): binds
